This note sets out measurements from ChEMBL document CHEMBL1125581 (J Med Chem, 1991).

The target of test [1] is T1, Muscarinic acetylcholine receptor M1 (Rattus norvegicus, UniProt P08482).
T1 sequence (P08482 whole entry): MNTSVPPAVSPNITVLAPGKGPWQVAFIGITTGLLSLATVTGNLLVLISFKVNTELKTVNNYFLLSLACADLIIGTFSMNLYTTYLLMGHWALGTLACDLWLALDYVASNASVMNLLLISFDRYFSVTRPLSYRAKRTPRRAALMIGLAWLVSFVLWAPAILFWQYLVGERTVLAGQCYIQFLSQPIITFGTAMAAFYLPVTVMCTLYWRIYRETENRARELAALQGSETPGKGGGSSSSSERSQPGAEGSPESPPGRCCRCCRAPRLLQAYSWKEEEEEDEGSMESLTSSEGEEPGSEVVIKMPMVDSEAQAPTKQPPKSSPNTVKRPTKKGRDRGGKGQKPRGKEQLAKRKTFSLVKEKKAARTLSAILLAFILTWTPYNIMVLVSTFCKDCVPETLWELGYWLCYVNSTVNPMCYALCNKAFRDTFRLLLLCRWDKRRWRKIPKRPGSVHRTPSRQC
As to the kind of experiment: Inhibition of binding of [3H]N-Methyl-scopolamine to Muscarinic acetylcholine receptor M1 of transfected A9L cells. It counts as cell-based. In a few lines:
(§1)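 Confluent A9L (transfected m1/m3) or NG108-15 (m4) cultures were lysed in 2 mM Tris-HCl pH 7.1/1 mM EDTA, 30 min, 2 °C, then homogenized. Crude membranes were spun at 50000g. Membranes (150–300 μg protein) were incubated with 0.5 nM [3H]NMS and varied analogue in DMEM-Hepes for 90 min at 37 °C, then filtered. Nonspecific binding was set with 1 μM atropine. Ki values are from 1–3 triplicate determinations.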

Test [2] concerns the target T2, Muscarinic acetylcholine receptor M2 (Rattus norvegicus, UniProt P10980).
T2 sequence (P10980 whole entry): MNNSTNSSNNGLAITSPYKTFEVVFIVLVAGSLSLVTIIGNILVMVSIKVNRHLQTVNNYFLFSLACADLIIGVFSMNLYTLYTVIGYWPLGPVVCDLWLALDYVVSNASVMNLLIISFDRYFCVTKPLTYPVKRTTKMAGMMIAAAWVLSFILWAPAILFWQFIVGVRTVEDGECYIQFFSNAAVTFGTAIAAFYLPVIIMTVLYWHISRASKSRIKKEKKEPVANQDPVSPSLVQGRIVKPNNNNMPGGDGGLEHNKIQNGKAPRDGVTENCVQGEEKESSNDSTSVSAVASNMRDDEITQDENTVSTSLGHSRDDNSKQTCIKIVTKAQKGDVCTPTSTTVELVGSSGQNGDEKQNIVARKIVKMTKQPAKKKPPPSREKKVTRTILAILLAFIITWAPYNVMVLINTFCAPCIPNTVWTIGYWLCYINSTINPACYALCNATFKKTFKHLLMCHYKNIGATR
Put plainly: Inhibition of binding of [3H]N-Methyl-scopolamine to Muscarinic acetylcholine receptor M2 of rat heart tissue membranes. In kind it is cell membranes, Membrane. In a few lines:
(§2)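 Rat heart membranes (150–300 μg protein) incubated 90 min at 37 °C in DMEM-Hepes with 0.5 nM [3H]NMS and varied unlabeled analogue concentrations. Bound radioligand collected by rapid GF/B filtration, washed with ice-cold 0.9% NaCl, and scintillation counted. Nonspecific binding with 1 μM atropine subtracted. Ki values come from one to three determinations, each in triplicate.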

In test [3] the target is T3, Muscarinic acetylcholine receptor M3 (Rattus norvegicus, UniProt P08483). As to the kind of experiment: Compound was tested for the inhibition of binding of [3H]N-Methyl-scopolamine to mmuscarinic acetylcholine receptor M3 of transfected rat A9L cells. In kind it is cell-based. In a few lines:
as §1

For test [4], the target named is T2, Muscarinic acetylcholine receptor M2. Put plainly: Inhibition of binding of [3H]N-methylscopolamine to muscarinic acetylcholine receptor M2 of rat heart tissue membrane. It counts as tissue-based. In a few lines:
as §2

The target in test [5] is T1, Muscarinic acetylcholine receptor M1. Put plainly: Inhibition of binding of [3H]N-methylscopolamine to muscarinic acetylcholine receptor M1 of transfected rat A9L cells. It counts as cell-based.
Test [6] deals with T4, Muscarinic acetylcholine receptor M4 (Rattus norvegicus, UniProt P08485).
T4 sequence (P08485 whole entry): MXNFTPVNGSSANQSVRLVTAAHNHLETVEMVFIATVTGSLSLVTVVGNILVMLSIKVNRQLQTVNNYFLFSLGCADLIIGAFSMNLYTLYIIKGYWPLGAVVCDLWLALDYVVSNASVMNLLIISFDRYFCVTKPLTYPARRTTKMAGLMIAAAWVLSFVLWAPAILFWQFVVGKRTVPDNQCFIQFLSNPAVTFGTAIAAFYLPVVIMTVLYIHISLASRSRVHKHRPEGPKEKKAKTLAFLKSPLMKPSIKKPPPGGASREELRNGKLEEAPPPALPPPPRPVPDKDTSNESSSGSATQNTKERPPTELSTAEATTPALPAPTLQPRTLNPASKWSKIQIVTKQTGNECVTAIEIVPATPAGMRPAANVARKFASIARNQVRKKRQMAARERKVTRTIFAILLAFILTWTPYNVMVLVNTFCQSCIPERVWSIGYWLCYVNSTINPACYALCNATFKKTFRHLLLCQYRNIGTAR
Put plainly: Inhibition of binding of [3H]N-Methyl-scopolamine to muscarinic acetylcholine receptor M4 of rat […] NG108-15 cells. It counts as cell-based.

Test [7] has as its target T1, Muscarinic acetylcholine receptor M1. Put plainly: The compound was tested for the inhibition of binding of [3H]N-Methyl-scopolamine to muscarinic acetylcholine receptor M1 of transfected A9L cells. In kind it is cell-based. In a few lines: as §1
The target in test [8] is T2, Muscarinic acetylcholine receptor M2. Put plainly: The compound was tested for the inhibition of binding of [3H]N-Methyl-scopolamine to muscarinic acetylcholine receptor M2 of rat heart tissue membranes. In kind it is cell membranes, Membrane. Put shortly:
as §2

In test [9] the target is T3, Muscarinic acetylcholine receptor M3. Put plainly: The compound was tested for the inhibition of binding of [3H]N-Methyl-scopolamine to Muscarinic acetylcholine receptor M3 of transfected A9L cells. It counts as cell-based. In a few lines:
(§3)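 Crude membranes (150–300 μg protein) were incubated 90 min at 37 °C in DMEM-Hepes with 0.5 nM [3H]NMS and a range of unlabeled analogue concentrations. Incubation was stopped by rapid GF/B filtration, followed by ice-cold 0.9% NaCl washes and scintillation counting. Nonspecific binding was defined with 1 μM atropine and subtracted. Ki came from one to three determinations, each run in triplicate.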

The target in test [10] is T4, Muscarinic acetylcholine receptor M4. Put plainly: Inhibition of binding of [3H]N-Methyl-scopolamine to Muscarinic acetylcholine receptor M4 of NG108-15 cells. It counts as cell-based. In a few lines:
as §1

For test [11], the target named is T2, Muscarinic acetylcholine receptor M2. As to the kind of experiment: The compound was tested for the inhibition of binding of [3H]N-Methyl-scopolamine to muscarinic acetylcholine receptor M2 of rat heart tissue membranes. It counts as cell membranes, Membrane. In a few lines:
as §3

Test [12] addresses T3, Muscarinic acetylcholine receptor M3. As to the kind of experiment: The compound was tested for the inhibition of binding of [3H]N-Methyl-scopolamine to muscarinic acetylcholine receptor M3 of transfected A9L cells. It counts as cell-based. Put shortly: as §3
The target of test [13] is T1, Muscarinic acetylcholine receptor M1. As to the kind of experiment: The compound was tested for the inhibition of binding of [3H]N-Methyl-scopolamine to muscarinic acetylcholine receptor M1r of transfected A9L cells. In kind it is cell-based. Put shortly:
as §3

SMILES strings stand for the structures. A value given as a limit tells only on which side of the number the result lay.

T3 sequence (P08483 whole entry): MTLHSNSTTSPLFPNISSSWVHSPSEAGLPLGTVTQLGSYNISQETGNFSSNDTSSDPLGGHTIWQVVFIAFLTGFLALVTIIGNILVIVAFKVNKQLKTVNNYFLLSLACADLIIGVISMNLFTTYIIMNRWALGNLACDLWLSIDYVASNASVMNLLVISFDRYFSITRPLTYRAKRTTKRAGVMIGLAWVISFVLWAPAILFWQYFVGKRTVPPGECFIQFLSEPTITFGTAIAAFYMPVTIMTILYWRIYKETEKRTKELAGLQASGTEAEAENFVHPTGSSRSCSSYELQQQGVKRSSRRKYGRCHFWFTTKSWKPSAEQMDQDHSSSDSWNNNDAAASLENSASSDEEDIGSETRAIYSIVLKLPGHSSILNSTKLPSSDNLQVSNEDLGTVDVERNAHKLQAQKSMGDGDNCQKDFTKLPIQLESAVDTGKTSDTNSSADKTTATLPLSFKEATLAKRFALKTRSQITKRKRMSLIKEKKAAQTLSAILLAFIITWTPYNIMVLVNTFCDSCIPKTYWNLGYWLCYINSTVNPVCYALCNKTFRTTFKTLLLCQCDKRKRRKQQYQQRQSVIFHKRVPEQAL

Turning to `NCCCCCCCCCCN1CCN(CC(=O)N2c3ccccc3C(=O)Nc3cccnc32)CC1`, the Ki was 15.8 nM in [1] and 11.7 nM in test [2].
With `CCN(CC)CCCCCCCCCCN1CCN(CC(=O)N2c3ccccc3C(=O)Nc3cccnc32)CC1`, the inhibition constant (Ki) turned out to be 3 nM in [1] and 13.5 nM in test [2].
`NCCCCCCCN1CCN(CC(=O)N2c3ccccc3C(=O)Nc3cccnc32)CC1`: the Ki in [1] was 66 nM; in [2] it was 57 nM.
Take `CNC(=O)c1ccc(CN2CCN(CC(=O)N3c4ccccc4C(=O)Nc4cccnc43)CC2)cc1`: the Ki in test [3] worked out at 4.02 µM; in [4], 2650 nM; in test [5], 2840 nM; in test [6] it was 2940 nM.
Regarding `CCN1C(=O)c2ccccc2N(C(=O)CN2CCN(C)CC2)c2ncccc21`, the results for the Ki in [7] and in [8] were 7.7 µM and 8 µM, respectively.
With `O=C1Nc2cccnc2N(C(=O)CN2CCN(CCCCCCN3C(=O)c4ccccc4C3=O)CC2)c2ccccc21`, the Ki in [1] and in test [2] was 18 nM throughout.
In the case of `O=C1Nc2cccnc2N(C(=O)CN2CCN(CCCl)CC2)c2ccccc21`, the inhibition constant Ki in test [9] was 78 nM; in [10] it was 130 nM; in test [1] it was 52 nM; in test [2], 210 nM.
Consider `CN1CCN(CC(=O)N2c3ccccc3C(=O)N(CCCCCCC#N)c3cccnc32)CC1`, for which the affinity in test [7], expressed as Ki, was 8.9 µM.
As to `CN1CCN(CC(=O)N2c3cc(CO[Si](C)(C)C(C)(C)C)ccc3C(=O)Nc3cccnc32)CC1`, the values for the Ki in [11], in test [12] and in test [13] were 4.4 µM, above 30 µM and above 30 µM, respectively.
`CC(=O)NCCCCCCCCCCN1CCN(CC(=O)N2c3ccccc3C(=O)Nc3cccnc32)CC1`: the Ki worked out at 75 nM in test [1] and 43 nM in [2].
